Assay results published in ChEMBL document CHEMBL4017453, “Design, synthesis and optimization of bis-amide derivatives as CSF1R inhibitors” (Bioorg Med Chem Lett, 2017).
In brackets after ≈: the same amount, converted by molar mass. Activity calls are given as the source filed them. No cut-off for these calls is given here.

What was measured:
[1] = biological target: Mast/stem cell growth factor receptor Kit (Homo sapiens, UniProt P10721); assay: Inhibition of human c-Kit using poly[Glu:Tyr] (4:1) as substrate measured after 2 hrs in presence of [33gammaP]ATP by […] ion exchange chromatographic method
Mast/stem cell growth factor receptor Kit, sequence (P10721 whole entry): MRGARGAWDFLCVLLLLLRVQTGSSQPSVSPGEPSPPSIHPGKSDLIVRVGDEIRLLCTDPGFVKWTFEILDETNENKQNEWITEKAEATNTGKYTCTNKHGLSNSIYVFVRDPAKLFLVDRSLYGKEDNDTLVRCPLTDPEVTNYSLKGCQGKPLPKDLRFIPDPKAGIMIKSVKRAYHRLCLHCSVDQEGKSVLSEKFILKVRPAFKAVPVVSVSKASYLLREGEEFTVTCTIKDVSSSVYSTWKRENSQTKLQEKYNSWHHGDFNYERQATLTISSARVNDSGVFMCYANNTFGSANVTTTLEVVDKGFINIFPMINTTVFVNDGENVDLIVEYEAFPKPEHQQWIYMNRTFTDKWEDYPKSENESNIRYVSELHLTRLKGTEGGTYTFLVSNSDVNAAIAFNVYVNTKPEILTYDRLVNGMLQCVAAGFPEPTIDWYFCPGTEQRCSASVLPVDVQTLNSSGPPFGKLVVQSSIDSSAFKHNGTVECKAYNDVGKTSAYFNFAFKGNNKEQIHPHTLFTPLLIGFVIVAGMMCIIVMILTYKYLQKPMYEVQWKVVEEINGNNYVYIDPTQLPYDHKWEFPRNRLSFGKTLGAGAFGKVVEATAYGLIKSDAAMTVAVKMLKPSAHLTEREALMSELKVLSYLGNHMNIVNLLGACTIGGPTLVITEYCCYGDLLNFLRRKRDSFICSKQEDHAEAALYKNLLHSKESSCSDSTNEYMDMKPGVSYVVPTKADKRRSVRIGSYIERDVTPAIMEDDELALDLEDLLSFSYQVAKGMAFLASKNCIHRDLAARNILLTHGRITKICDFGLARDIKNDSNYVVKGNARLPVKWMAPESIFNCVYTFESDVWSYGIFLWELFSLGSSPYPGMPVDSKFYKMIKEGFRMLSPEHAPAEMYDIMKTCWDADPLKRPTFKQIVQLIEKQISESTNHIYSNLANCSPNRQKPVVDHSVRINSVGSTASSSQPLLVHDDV
Summary of the method: (§1)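 Radiometric kinase assay: enzyme incubated with [γ-33P]-ATP and peptide substrate; IC50 curves fitted per compound. Selectivity expressed as c-Kit IC50 over CSF1R IC50.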

RAW264.7 = assay: Growth inhibition of mouse RAW264.7 cells at 1 uM after 72 hrs by CellTiter-Glo luminescent assay relative to control; type: functional; details: for inhibition of growth at 1 µM: RAW264.7, 72 h, read-out: GI
[2] = Growth inhibition of mouse BMMC at 1 uM after 72 hrs by CellTiter-Glo luminescent assay relative to control; type: functional; details: read-out: GI
Summary of the method: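 Cell viability in primary mouse bone marrow-derived macrophages, which depend on CSF1 for survival; inhibition measured at 1 single concentration.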

[3] = Stability in human liver microsomes assessed as compound remaining at 1 uM after 30 mins in presence of NADPH by LC/MS/MS analysis; type: ADME, microsome; details: read-out: Stability
Summary of the method: (§2)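 Metabolic stability in human or mouse liver microsomes supplemented with NADPH; reported as percent of parent remaining relative to time-zero control.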

Liver [4] = assay: Drug level in mouse liver microsomes treated with N-(4-methyl-3-(3-(1-methyl-1H-pyrazol-4-yl)benzamido)phenyl)-4-((4-methylpiperazin-1-yl)methyl)-3-(trifluoromethyl)benzamide at 10 uM measured after 1 hr in presence of NADPH; type: ADME, microsome
[5] = Stability in mouse liver microsomes assessed as compound remaining at 1 uM after 30 mins in presence of NADPH by LC/MS/MS analysis; type: ADME, microsome; details: read-out: Stability; summary of the method: as §2
[6] = Kinetic solubility of the compound in PBS buffer at pH 7.4 at […] after 1 hr by nephelometry; type: physicochemical; details: read-out: Kinetic_solubility
Summary of the method: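 Kinetic solubility determined in isotonic phosphate buffer.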

[7] = Terminal half life in CD-1 mouse at 2 mg/kg, iv; type: ADME, organism-based; details: in vivo, read-out: beta t1/2 (converted)
Summary of the method: (§3)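 Mice given a single IV dose (2 mg/kg) or oral dose (10 mg/kg); plasma levels followed over time. AUClast taken from time 0 to last quantifiable concentration; Cmax and Tmax read from observed profile; CL is systemic clearance and Vss volume at steady state, both from IV; oral bioavailability derived from PO versus IV exposure.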

[8] = Cmax in CD-1 mouse plasma at 2 mg/kg, iv; type: ADME, organism-based; set-up: dose 2 mg/kg, route intravenous; summary of the method: as §3
Liver [9] = assay: Drug metabolism in mouse liver microsomes assessed as demethylation by measuring N-(4-methyl-3-(3-(1-methyl-1H-pyrazol-4-yl)benzamido)phenyl)-4-(piperazin-1-ylmethyl)-3-(trifluoromethyl)benzamide level at 10 uM measured after 1 hr in presence of NADPH; type: ADME, microsome
[10] = AUC (0 to last) in CD-1 mouse at 2 mg/kg, iv; type: ADME, organism-based; set-up: dose 2 mg/kg, time 0 - last, route intravenous; details: in vivo; summary of the method: as §3
[11] = Stability in mouse plasma assessed as compound remaining at 1 uM after 4 hrs by LC/MS/MS analysis; type: ADME, cell-free; details: read-out: Stability
Summary of the method: (§4)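 Test article incubated 4 h in human or mouse plasma to probe amidase hydrolysis; percent parent remaining versus time-zero control.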

[12] = Clearance in iv dosed mouse; type: ADME, organism-based; details: in vivo; summary of the method: as §3
[13] = Cmax in CD-1 mouse plasma at 10 mg/kg, po; type: ADME, organism-based; set-up: dose 10 mg/kg, route oral; summary of the method: as §3
[14] = Tmax in CD-1 mouse at 10 mg/kg, po; type: ADME, organism-based; details: in vivo; summary of the method: as §3
[15] = Terminal half life in CD-1 mouse at 10 mg/kg, po; type: ADME, organism-based; details: in vivo, read-out: beta t1/2 (converted); summary of the method: as §3
[16] = Oral bioavailability in CD-1 mouse at 10 mg/kg; type: ADME, organism-based; details: in vivo; summary of the method: as §3
[17] = Volume of distribution at steady state in CD-1 mouse at 2 mg/kg, iv; type: ADME, organism-based; details: in vivo, read-out: Vdss; summary of the method: as §3
[18] = Stability in human plasma assessed as compound remaining at 1 uM after 4 hrs by LC/MS/MS analysis; type: ADME, cell-free; details: read-out: Stability; summary of the method: as §4
[19] = Systemic clearance in CD-1 mouse at 2 mg/kg, iv; type: ADME, organism-based; details: in vivo; summary of the method: as §3
[20] = AUC (0 to last) in CD-1 mouse at 10 mg/kg, po; type: ADME, organism-based; set-up: dose 10 mg/kg, route oral, time 0 - last; details: in vivo; summary of the method: as §3
[21] = Apparent permeability from apical to basolateral side in human Caco2 cells at 10 uM incubated for 60 mins by LC-MS/MS analysis; type: ADME, cell-based, Caco-2; details: for Papp A→B at 1 h, 10 µM: Caco-2
Summary of the method: (§5)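 Caco2 monolayer permeability measured in apical-to-basolateral and basolateral-to-apical directions; mean Papp with SD reported, efflux ratio calculated from the two directions.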

[22] = Apparent permeability from basolateral to apical side in human Caco2 cells at 10 uM incubated for 60 mins by LC-MS/MS analysis; type: ADME, cell-based, Caco-2; details: for Papp B→A at 1 h, 10 µM: Caco-2; summary of the method: as §5
Homo sapiens = species on record: Homo sapiens; assay: Selectivity ratio of IC50 for human c-Kit to IC50 for human CSF1R; summary of the method: as §1
[23] = biological target: Macrophage colony-stimulating factor 1 receptor (Homo sapiens, UniProt P07333); assay: Inhibition of human CSF1R using poly[Glu:Tyr] (4:1) as substrate incubated for 2 hrs in presence of [33gammaP]ATP by P81 ion exchange chromatographic method
Macrophage colony-stimulating factor 1 receptor, sequence (P07333 whole entry): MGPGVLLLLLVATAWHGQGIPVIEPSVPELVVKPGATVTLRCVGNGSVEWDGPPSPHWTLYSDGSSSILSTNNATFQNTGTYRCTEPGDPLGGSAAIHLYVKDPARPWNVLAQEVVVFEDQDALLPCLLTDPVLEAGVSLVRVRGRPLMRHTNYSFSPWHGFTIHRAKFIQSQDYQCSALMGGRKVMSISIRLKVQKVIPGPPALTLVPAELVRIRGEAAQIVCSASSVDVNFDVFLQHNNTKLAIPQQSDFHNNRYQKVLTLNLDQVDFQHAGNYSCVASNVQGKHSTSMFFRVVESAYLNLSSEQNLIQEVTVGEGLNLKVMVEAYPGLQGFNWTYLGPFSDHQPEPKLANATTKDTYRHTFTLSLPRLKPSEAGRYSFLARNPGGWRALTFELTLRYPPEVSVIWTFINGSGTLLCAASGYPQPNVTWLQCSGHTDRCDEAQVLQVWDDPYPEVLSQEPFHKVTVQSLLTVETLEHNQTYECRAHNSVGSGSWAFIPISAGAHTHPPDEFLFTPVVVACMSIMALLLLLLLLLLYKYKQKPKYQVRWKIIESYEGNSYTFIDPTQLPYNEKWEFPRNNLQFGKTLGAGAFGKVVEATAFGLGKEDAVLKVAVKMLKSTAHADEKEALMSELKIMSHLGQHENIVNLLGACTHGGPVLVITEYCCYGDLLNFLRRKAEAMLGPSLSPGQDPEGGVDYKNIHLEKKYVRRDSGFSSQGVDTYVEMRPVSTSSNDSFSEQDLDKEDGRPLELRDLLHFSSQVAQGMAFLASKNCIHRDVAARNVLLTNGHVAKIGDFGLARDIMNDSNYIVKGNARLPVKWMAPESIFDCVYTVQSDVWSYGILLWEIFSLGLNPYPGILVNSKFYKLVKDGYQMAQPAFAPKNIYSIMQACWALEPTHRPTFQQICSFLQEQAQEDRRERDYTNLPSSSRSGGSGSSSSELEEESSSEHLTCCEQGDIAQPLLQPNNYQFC

Cc1ccc(NC(=O)c2ccc(CN3CCN(C)CC3)c(C(F)(F)F)c2)cc1NC(=O)c1cccc(-c2cccs2)c1
IC50 [1]: 1680 nM

Cc1ccc(NC(=O)c2ccc(CN3CCN(C)CC3)c(C(F)(F)F)c2)cc1NC(=O)c1cccc(-c2cccnc2)c1
growth inhibition (GI) (RAW264.7): inactive | inhibition of growth at 1 µM [2]: 84% | IC50 [1]: 900 nM

Cc1ccc(NC(=O)c2ccc(CN3CCN(C)CC3)c(C(F)(F)F)c2)cc1NC(=O)c1cccc(-c2ccncc2)c1
growth inhibition (GI) (RAW264.7): inactive | inhibition of growth at 1 µM [2]: 72% | IC50 [1]: 390 nM

Cc1ccc(NC(=O)c2ccc(CN3CCNCC3)c(C(F)(F)F)c2)cc1NC(=O)c1cccc(-c2cnn(C)c2)c1
remaining at 0.5 h, 1 µM [3]: 85% | Drug metabolism (Liver [4]): Metabolite_Detected | inhibition of growth at 1 µM [2]: 44% | remaining at 0.5 h, 1 µM [5]: 72% | IC50 [1]: 3000 nM

Cc1ccc(NC(=O)c2cccc(C(F)(F)F)c2)cc1NC(=O)c1cccc(-c2cnn(C)c2)c1
remaining at 0.5 h, 1 µM [3]: 68% | growth inhibition (GI) (RAW264.7): inactive | remaining at 0.5 h, 1 µM [5]: 74% | IC50 [1]: 130 nM

Cc1ccc(NC(=O)c2ccc(CN3CCN(C)CC3)c(C(F)(F)F)c2)cc1NC(=O)c1cccc(-c2cnn(C)c2)c1
remaining at 0.5 h, 1 µM [3]: 46 to 47% | growth inhibition (GI) (RAW264.7): inactive | solubility kinetic at 1 h [6]: 4.7 µM (≈ 2.78 µg/mL) | half-life [7]: 13.8 min | Cmax [8]: 850 nM | inhibition of growth at 1 µM [2]: 81% | Drug metabolism (Liver [9]): Metabolite_Detected | AUC(0-t) [10]: 0.27 µM·h | remaining at 0.5 h, 1 µM [5]: 7% | remaining at 4 h, 1 µM [11]: 67% | IC50 [1]: 740 nM | clearance [12]: 210 mL/min/kg | Cmax [13]: 160 nM | Tmax [14]: 15 min | half-life [15]: 79.2 min | bioavailability [16]: 11% | Vd [17]: 4.23 L/kg | remaining at 4 h, 1 µM [18]: 95% | clearance [19]: 210 mL/min/kg | AUC(0-t) [20]: 0.16 µM·h

Cc1ccc(C(=O)N(C)c2ccc(CN3CCN(C)CC3)c(C(F)(F)F)c2)cc1NC(=O)c1cccc(-c2cccs2)c1
IC50 [1]: 5900 nM

Cc1ccc(C(=O)Nc2ccc(CN3CCN(C)CC3)c(C(F)(F)F)c2)cc1N(C)C(=O)c1cccc(-c2cccs2)c1
IC50 [1]: > 10000 nM

Cc1ccc(NC(=O)c2cccc(C(F)(F)F)c2)cc1NC(=O)c1cnc(N)nc1
remaining at 0.5 h, 1 µM [3]: 91% | growth inhibition (GI) (RAW264.7): inactive | inhibition of growth at 1 µM [2]: 86% | Papp A→B at 1 h, 10 µM [21]: 0.1 ×10⁻⁶ cm/s | Papp B→A at 1 h, 10 µM [22]: 5.3 ×10⁻⁶ cm/s | remaining at 0.5 h, 1 µM [5]: 65% | IC50 [1]: 820 nM

Cc1ccc(NC(=O)c2ccc(CN3CCN(C)CC3)c(C(F)(F)F)c2)cc1NC(=O)c1cccc(-c2cncnc2)c1
growth inhibition (GI) (RAW264.7): inactive | inhibition of growth at 1 µM [2]: 76% | IC50 [1]: 5970 nM

Cc1ccc(CNc2ccc(CN3CCN(C)CC3)c(C(F)(F)F)c2)cc1NC(=O)c1cccc(-c2cccs2)c1
IC50 [1]: 270 nM

Cc1ccc(C(=O)Nc2ccc(CN3CCN(C)CC3)c(C(F)(F)F)c2)cc1NC(=O)c1cccc(-c2cncnc2)c1
inhibition of growth at 1 µM (RAW264.7): 9% | inhibition of growth at 1 µM [2]: 64% | IC50 [1]: 310 nM

Cc1ccc(NC(=O)c2ccc(CN3CCN(C)CC3)c(C(F)(F)F)c2)cc1NC(=O)c1cccc(-c2cn[nH]c2)c1
growth inhibition (GI) (RAW264.7): inactive | Ratio IC50 (Homo sapiens): > 40 | inhibition of growth at 1 µM [2]: 80% | IC50 [23]: < 0.0005 µM | IC50 [1]: 20 nM

Cc1ccc(NC(=O)c2ccc(CN3CCN(C)CC3)c(C(F)(F)F)c2)cc1NC(=O)c1cccc(-c2ccccn2)c1
growth inhibition (GI) (RAW264.7): inactive | inhibition of growth at 1 µM [2]: 31% | IC50 [1]: 15000 nM

Cc1ccc(C(=O)Nc2ccc(CN3CCN(C)CC3)cc2)cc1NC(=O)c1cccc(-c2cccs2)c1
inhibition of growth at 1 µM (RAW264.7): 8% | inhibition of growth at 1 µM [2]: 11% | IC50 [23]: > 10 µM | IC50 [1]: > 10000 nM

Cc1ccc(C(=O)Nc2ccc(CN3CCN(C)CC3)c(Cl)c2)cc1NC(=O)c1cccc(-c2cccs2)c1
inhibition of growth at 1 µM (RAW264.7): 4% | inhibition of growth at 1 µM [2]: 20% | IC50 [1]: 2700 nM

Cc1ccc(C(=O)Nc2ccc(CN3CCN(C)CC3)c(C(F)(F)F)c2)cc1NCc1cccc(-c2cccs2)c1
IC50 [1]: > 10000 nM

Cc1ccc(NC(=O)c2cccc(C(F)(F)F)c2)cc1NC(=O)c1cncc(-c2cnn(C)c2)c1
remaining at 0.5 h, 1 µM [3]: 37% | growth inhibition (GI) (RAW264.7): inactive | half-life [7]: 52.2 min | Cmax [8]: 3550 nM | inhibition of growth at 1 µM [2]: 96% | Papp A→B at 1 h, 10 µM [21]: 12.5 ×10⁻⁶ cm/s | Papp B→A at 1 h, 10 µM [22]: 32.5 ×10⁻⁶ cm/s | AUC(0-t) [10]: 2.24 µM·h | remaining at 0.5 h, 1 µM [5]: 63% | IC50 [1]: 60 nM | Cmax [13]: 4600 nM | Tmax [14]: 30 min | half-life [15]: 108 min | bioavailability [16]: 64% | Vd [17]: 1.1 L/kg | clearance [19]: 31 mL/min/kg | AUC(0-t) [20]: 6.94 µM·h

CN1CCN(Cc2ccc(NC(=O)c3ccc(Cl)c(NC(=O)c4cccc(-c5cccs5)c4)c3)cc2C(F)(F)F)CC1
inhibition of growth at 1 µM (RAW264.7): 8% | inhibition of growth at 1 µM [2]: -7% | IC50 [1]: 190 nM

Cc1ccc(NC(=O)c2ccc(CN3CCN(C)CC3)c(C(F)(F)F)c2)cc1NC(=O)c1cccc(-c2nn[nH]n2)c1
growth inhibition (GI) (RAW264.7): inactive | inhibition of growth at 1 µM [2]: 2.4% | IC50 [1]: 7500 nM

Cc1ncc(NC(=O)c2cccc(C(F)(F)F)c2)cc1NC(=O)c1cncc(-c2cnn(C)c2)c1
remaining at 0.5 h, 1 µM [3]: 60% | growth inhibition (GI) (RAW264.7): inactive | inhibition of growth at 1 µM [2]: 87% | Papp ([21]; caco-2, 1 h, 10 µM): 0.5 ×10⁻⁶ cm/s | Papp ([22]; caco-2, 1 h, 10 µM): 36.3 ×10⁻⁶ cm/s | remaining at 0.5 h, 1 µM [5]: 57% | IC50 [1]: 180 nM

Cc1ccc(C(=O)Nc2ccc(CN3CCN(C)CC3)c(C(F)(F)F)c2)cc1NC(=O)c1cccc(-c2cccs2)c1
inhibition of growth at 1 µM (RAW264.7): 7% | inhibition of growth at 1 µM [2]: 22% | IC50 [1]: 440 nM

Cc1ccc(C(=O)Nc2ccc(CN3CCN(C)CC3)c(C(F)(F)F)c2)cc1NC(=O)c1cccc(-c2cccnc2)c1
inhibition of growth at 1 µM (RAW264.7): 6% | inhibition of growth at 1 µM [2]: 61% | IC50 [1]: 210 nM
